These results are taken from ChEMBL document CHEMBL1137919, “Dipeptidyl aspartyl fluoromethylketones as potent caspase inhibitors: SAR of the N-protecting group” (Bioorg Med Chem Lett, 2004).

One experiment relates to HeLa. Kind of experiment: Protecting effect against apoptosis induced by TNF-alpha in HeLa cells was determined. Type of experiment: functional, Homo sapiens. The method in brief: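 HeLa cells exposed to TNF-a to induce apoptosis, with test inhibitor present. Viability read out as calcein AM uptake. The value reported is the inhibitor concentration giving 50% cell protection.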

Experiment [1] in a line: Inhibition concentration required against factor Xa.
Experiment [2] can be described thus: Percent survival of the mice after 1 hr treatment was determined after induction of apoptosis by anti-Fas antibody; Dose is 0.5 mg/kg. Type of experiment: functional. The settings on record: Mus musculus. The method in brief: (§1)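 Mouse anti-Fas lethality model: mice given 8 µg anti-Fas monoclonal antibody (clone JO-2) IV, then 5 min later an IV dose of inhibitor (0.25–10 mg/kg) or vehicle. The aqueous vehicle contained 50 mM Tris–HCl. Six mice per group. Survivors were counted at 1, 3, 6 and 24 h and at 5 days, expressed as % of the animals in the group.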

Experiment [3] in a line: Percent survival of the mice after 5 days treatment was determined after induction of apoptosis by anti-Fas antibody; Dose is 10 mg/kg. The experiment is classed as functional. The settings on record: Mus musculus, 120 h. The gist of the method:
as §1

A short description of experiment [4]: Percent survival of the mice after 6 hr treatment was determined after induction of apoptosis by anti-Fas antibody; Dose is 0.25 mg/kg. The experiment is classed as functional. The settings on record: Mus musculus. The method in brief: as §1
The next experiment addresses T1, Caspase-9 (Homo sapiens, UniProt P55211).
T1 sequence (P55211 whole entry): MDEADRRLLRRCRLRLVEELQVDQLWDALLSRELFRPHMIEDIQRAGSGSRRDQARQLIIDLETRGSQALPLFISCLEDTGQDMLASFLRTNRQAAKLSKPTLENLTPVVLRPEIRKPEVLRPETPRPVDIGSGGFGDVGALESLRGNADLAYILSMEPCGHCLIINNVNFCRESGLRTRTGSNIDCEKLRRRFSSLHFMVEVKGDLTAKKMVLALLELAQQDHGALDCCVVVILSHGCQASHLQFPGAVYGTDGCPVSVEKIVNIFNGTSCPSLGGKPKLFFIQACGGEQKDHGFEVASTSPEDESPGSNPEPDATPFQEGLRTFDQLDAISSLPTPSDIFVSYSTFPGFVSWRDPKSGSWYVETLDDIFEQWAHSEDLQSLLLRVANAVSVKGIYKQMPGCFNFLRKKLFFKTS
The experiment can be described thus: Inhibition concentration required against caspase-9.

Experiment [5] can be described thus: Percent survival of the mice after 5 days treatment was determined after induction of apoptosis by anti-Fas antibody; Dose is 0.25 mg/kg. The experiment is classed as functional. The settings on record: Mus musculus, 120 h. The method in brief:
as §1

Experiment [6] is described as follows: Inhibition concentration required against caspase-1.
Experiment [7] is described as follows: Percent survival of the mice after 24 hr treatment was determined after induction of apoptosis by anti-Fas antibody; Dose is 0.25 mg/kg. The experiment is classed as functional. Particulars: Mus musculus. The gist of the method: as §1
A short description of experiment [8]: Inhibition concentration required against cathepsin B. Also noted: species or system Homo sapiens.
In experiment [9] the target is T2, Calpain-1 catalytic subunit (Homo sapiens, UniProt P07384).
T2 sequence (P07384 whole entry): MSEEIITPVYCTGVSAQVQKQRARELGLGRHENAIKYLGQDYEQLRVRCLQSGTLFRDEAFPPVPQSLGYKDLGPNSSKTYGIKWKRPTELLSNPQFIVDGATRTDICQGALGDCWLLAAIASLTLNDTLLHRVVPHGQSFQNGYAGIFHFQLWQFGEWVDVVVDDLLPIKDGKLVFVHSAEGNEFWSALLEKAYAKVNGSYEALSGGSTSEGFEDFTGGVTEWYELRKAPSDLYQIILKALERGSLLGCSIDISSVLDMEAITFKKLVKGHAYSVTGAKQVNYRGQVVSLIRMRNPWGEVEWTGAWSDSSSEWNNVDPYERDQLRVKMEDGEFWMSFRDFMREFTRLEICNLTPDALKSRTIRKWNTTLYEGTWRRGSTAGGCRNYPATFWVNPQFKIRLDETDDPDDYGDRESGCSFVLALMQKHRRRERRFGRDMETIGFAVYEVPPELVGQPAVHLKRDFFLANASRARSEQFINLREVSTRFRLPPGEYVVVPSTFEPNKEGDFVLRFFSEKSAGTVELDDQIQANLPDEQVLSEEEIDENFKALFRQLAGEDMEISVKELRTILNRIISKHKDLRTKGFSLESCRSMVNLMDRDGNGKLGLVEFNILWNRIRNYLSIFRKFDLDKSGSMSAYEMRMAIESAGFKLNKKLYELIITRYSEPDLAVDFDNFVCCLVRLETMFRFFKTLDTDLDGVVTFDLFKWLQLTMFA
The experiment can be described thus: Inhibition concentration required against calpain-1.

Experiment [10] is described as follows: Percent survival of the mice after 24 hr treatment was determined after induction of apoptosis by anti-Fas antibody; Dose is 10 mg/kg. Type of experiment: functional. Particulars: Mus musculus. The gist of the method: as §1
The next experiment addresses T3, Caspase-3 (Homo sapiens, UniProt P42574).
T3 sequence (P42574 whole entry): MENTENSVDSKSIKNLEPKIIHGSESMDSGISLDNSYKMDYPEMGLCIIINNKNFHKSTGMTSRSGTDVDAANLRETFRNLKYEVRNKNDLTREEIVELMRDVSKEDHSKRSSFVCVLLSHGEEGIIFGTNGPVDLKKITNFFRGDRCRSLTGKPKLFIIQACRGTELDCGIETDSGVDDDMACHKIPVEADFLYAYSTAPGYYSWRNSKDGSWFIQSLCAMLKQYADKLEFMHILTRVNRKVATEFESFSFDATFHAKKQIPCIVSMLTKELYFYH
Kind of experiment: Inhibitory activity against human recombinant caspase-3.

Experiment [11] can be described thus: Percent survival of the mice after 1 hr treatment was determined after induction of apoptosis by anti-Fas antibody; Dose is 10 mg/kg. Type of experiment: functional. The settings on record: Mus musculus. The method in brief:
as §1

A short description of experiment [12]: Percent survival of the mice after 1 hr treatment was determined after induction of apoptosis by anti-Fas antibody; Dose is 1 mg/kg. The experiment is classed as functional. Particulars: Mus musculus. The gist of the method:
as §1

Experiment [13] can be described thus: Percent survival of the mice after 5 days treatment was determined after induction of apoptosis by anti-Fas antibody; Dose is 0.5 mg/kg. The settings on record: Mus musculus, 120 h. The experiment is classed as functional. The gist of the method:
as §1

Experiment [14] can be described thus: Percent survival of the mice after 24 hr treatment was determined after induction of apoptosis by anti-Fas antibody; Dose is 0 mg/kg. The experiment is classed as functional, Mus musculus. The method in brief:
as §1

Experiment [15] can be described thus: Percent survival of the mice after 1 hr treatment was determined after induction of apoptosis by anti-Fas antibody; Dose is 0.25 mg/kg. Type of experiment: functional. The settings on record: Mus musculus. The method in brief:
as §1

Experiment [16] can be described thus: Percent survival of the mice after 6 hr treatment was determined after induction of apoptosis by anti-Fas antibody; Dose is 10 mg/kg. Type of experiment: functional. The settings on record: Mus musculus. The gist of the method:
as §1

Experiment [17] is described as follows: Percent survival of the mice after 24 hr treatment was determined after induction of apoptosis by anti-Fas antibody; Dose is 0.5 mg/kg. The experiment is classed as functional. The settings on record: Mus musculus. The method in brief:
as §1

The nature of experiment [18]: Percent survival of the mice after 24 hr treatment was determined after induction of apoptosis by anti-Fas antibody; Dose is 1 mg/kg. The settings on record: Mus musculus. Type of experiment: functional. The method in brief:
as §1

The nature of experiment [19]: Percent survival of the mice after 6 hr treatment was determined after induction of apoptosis by anti-Fas antibody; Dose is 1 mg/kg. The experiment is classed as functional. Particulars: Mus musculus. The gist of the method: as §1
Experiment [20] can be described thus: Percent survival of the mice after 6 hr treatment was determined after induction of apoptosis by anti-Fas antibody; Dose is 0.5 mg/kg. The experiment is classed as functional. The settings on record: Mus musculus. The method in brief:
as §1

Experiment [21] in a line: Percent survival of the mice after 5 days treatment was determined after induction of apoptosis by anti-Fas antibody; Dose is 0 mg/kg. The experiment is classed as functional, Mus musculus. The method in brief:
as §1

Experiment [22] can be described thus: Percent survival of the mice after 3h treatment was determined after induction of apoptosis by anti-Fas antibody; Dose is 10 mg/kg. The experiment is classed as functional. The settings on record: Mus musculus. The method in brief:
as §1

The nature of experiment [23]: Percent survival of the mice after 5 days treatment was determined after induction of apoptosis by anti-Fas antibody; Dose is 1 mg/kg. The settings on record: Mus musculus, 120 h. Type of experiment: functional. The gist of the method: as §1
The next experiment has as its target T4, Caspase-7 (Homo sapiens, UniProt P55210).
T4 sequence (P55210 whole entry): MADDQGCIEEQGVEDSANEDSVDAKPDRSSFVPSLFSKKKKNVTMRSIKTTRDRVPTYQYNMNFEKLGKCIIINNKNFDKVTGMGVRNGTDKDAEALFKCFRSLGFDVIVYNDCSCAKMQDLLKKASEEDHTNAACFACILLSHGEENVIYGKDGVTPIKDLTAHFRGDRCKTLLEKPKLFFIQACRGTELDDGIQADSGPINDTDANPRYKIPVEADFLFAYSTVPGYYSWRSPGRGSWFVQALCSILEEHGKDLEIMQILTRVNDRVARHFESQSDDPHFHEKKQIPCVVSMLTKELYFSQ
The experiment can be described thus: Inhibition concentration required against caspase-7.

The nature of experiment [24]: Percent survival of the mice after 1 hr treatment was determined after induction of apoptosis by anti-Fas antibody; Dose is 0 mg/kg. Type of experiment: functional, Mus musculus. The gist of the method: as §1
Experiment [25] is described as follows: Percent survival of the mice after 3h treatment was determined after induction of apoptosis by anti-Fas antibody; Dose is 1 mg/kg. Type of experiment: functional. The settings on record: Mus musculus. The method in brief:
as §1

The next experiment concerns the target Caspase-8 (Homo sapiens, UniProt Q14790). Kind of experiment: Inhibition concentration required against caspase-8.
A short description of experiment [26]: Percent survival of the mice after 3h treatment was determined after induction of apoptosis by anti-Fas antibody; Dose is 0.25 mg/kg. The experiment is classed as functional. Particulars: Mus musculus. The gist of the method:
as §1

A short description of experiment [27]: Percent survival of the mice after 6 hr treatment was determined after induction of apoptosis by anti-Fas antibody; Dose is 0 mg/kg. Type of experiment: functional, Mus musculus. The method in brief:
as §1

Experiment [28] is described as follows: Percent survival of the mice after 3h treatment was determined after induction of apoptosis by anti-Fas antibody; Dose is 0.5 mg/kg. The experiment is classed as functional. The settings on record: Mus musculus. The method in brief: as §1
The nature of experiment [29]: Percent survival of the mice after 3h treatment was determined after induction of apoptosis by anti-Fas antibody; Dose is 0 mg/kg. The experiment is classed as functional, Mus musculus. The method in brief: as §1

Sequence of Caspase-8 (Q14790 217-374 limits assumed): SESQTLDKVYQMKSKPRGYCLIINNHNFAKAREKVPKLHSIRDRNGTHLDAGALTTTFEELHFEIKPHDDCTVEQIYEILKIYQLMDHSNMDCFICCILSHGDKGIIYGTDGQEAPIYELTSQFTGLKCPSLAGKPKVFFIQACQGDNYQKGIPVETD
Sequence of Caspase-8 (Q14790 385-479 limits assumed): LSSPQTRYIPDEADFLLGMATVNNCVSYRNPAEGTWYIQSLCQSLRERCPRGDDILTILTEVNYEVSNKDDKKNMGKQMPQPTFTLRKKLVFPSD

For `COC(=O)N[C@H](C(=O)NC(CC(=O)O)C(=O)CF)C(C)C` (stereo not given in full), the Protection in the experiment with HeLa was 500 nM.
On the same count and under the same terms, the same measure for `CC(C)[C@H](NC(=O)OCc1cc(Cl)ccc1Cl)C(=O)NC(CC(=O)O)C(=O)CF` (stereo not given in full): 100 nM.
As usually defined, the IC50 is the concentration needed to halve the response being measured. On to `CC(C)[C@H](NC(=O)OCc1ccc(Cl)cc1Cl)C(=O)NC(CC(=O)O)C(=O)CF` (stereo not given in full), for which the half-inhibitory concentration (IC50) in experiment [1] was greater than 100000 nM; against Caspase-9 it was 9 nM; in experiment [6], 26 nM; in experiment [8] it was roughly 10000 nM; in experiment [9] it was roughly 5000 nM; at Caspase-3 it was 25 nM. Moreover, the IC50 was found to be 10 nM against Caspase-7 and 6 nM against Caspase-8. The survival at 0.5 mg/kg stood at 100% in experiment [2]; 50% in experiment [13]; 50% in experiment [17]; 83% in [20]; 100% in experiment [28]. The survival at 10 mg/kg in [3], in [10], in experiment [11], in experiment [16] and in experiment [22] was 100% each time. Moreover, the survival at 0.25 mg/kg in experiment [4] came to 83%; in experiment [5], 16%; in [7], 33%; in [15], 100%; in experiment [26], 100%. In addition, the survival at 1 mg/kg in experiment [12], in experiment [18], in [19], in experiment [23] and in experiment [25] was 100% each time. Further, the Survival in experiment [14], in [21], in [24], in [27] and in experiment [29] was 0% in each case. This compound yielded a Protection with HeLa of 100 nM.
`CC(C)[C@H](NC(=O)OCc1ccc(F)cc1)C(=O)NC(CC(=O)O)C(=O)CF` (stereo not given in full) gave a Protection in the experiment on HeLa of 150 nM.
Same read-out and setting: as for `CC(C)[C@H](NC(=O)OCC1CCCC1)C(=O)NC(CC(=O)O)C(=O)CF` (stereo not given in full), the figure is 300 nM; as for `CC(C)[C@H](NC(=O)OCc1ccc(Cl)c(Cl)c1)C(=O)NC(CC(=O)O)C(=O)CF` (stereo not given in full), 150 nM; as for `CC(C)[C@H](NC(=O)OCc1ccccc1)C(=O)NC(CC(=O)O)C(=O)CF` (stereo not given in full), 250 nM.
